Measurements from ChEMBL document CHEMBL4354867, “Validation and Characterization of Five Distinct Novel Inhibitors of Human Cytomegalovirus” (J Med Chem, 2020).
Active and inactive are the calls of the source. The calls are words filed in the database; no cut-off is given here.

Experiments:
[1] = system: Human betaherpesvirus 5; assay: Antiviral activity against HCMV TB40 infected in human HFF cells assessed as reduction in plaque formation treated with compound following viral infection at MOI of 100 PFU/wells measured at 10 days post-infection in presence of GCV by crystal violet staining based assay; type: functional, organism-based; conditions: Human betaherpesvirus 5, TB40, HFF, 240 h
In short: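 HFFs were infected at about 100 plaques/well and adsorbed for 90 min. They were then overlaid with DMEM containing 0.5% carboxymethylcellulose, 4% FBS and drugs, and incubated at 37 °C. A dose-response of each drug alone gave its EC₅₀. Combinations started at twice each EC₅₀, followed by two-fold serial dilutions. Plaques were counted after crystal violet staining. The Bliss coefficient is observed over expected fold inhibition (>1 synergy, <1 antagonism, =1 additive).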

[2] = system: MEF; assay: Cytotoxicity against mouse MEF cells assessed as reduction in cell viability at >=10 uM incubated for 72 hrs or 8 to 10 days by MTT assay; type: cell-based
In short: (§1)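 MTT assay on uninfected cells exposed to compound for 72 h or 8–10 days, matching the antiviral assay durations. MTT (5 mg/mL stock in PBS) added, then 2–3 h at 37 °C. Formazan absorbance read at 560 nm.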

[3] = system: Human betaherpesvirus 5; assay: Antiviral activity against HCMV Towne infected in human HFF cells assessed as reduction in viral DNA replication at 3 uM treated with compound following viral infection at MOI of 0.1 PFU/cell by US17 real time PCR analysis; type: functional, organism-based; conditions: strain Towne
In short: (§2)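 At set time points supernatants were harvested and cells lysed for DNA. Cell-associated viral DNA and supernatant viral DNA quantified by real-time PCR targeting a 151-bp conserved US17 region.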

[4] = system: Human betaherpesvirus 5; assay: Antiviral activity against HCMV Towne infected in human HFF cells assessed as reduction in viral DNA yields in the supernatant at 3 uM treated with compound following viral infection at MOI of 0.1 PFU/cell by US17 real time PCR analysis; type: functional, organism-based; conditions: strain Towne; in short: as §2
[5] = system: Human betaherpesvirus 5; assay: Antiviral activity against GCV-resistant HCMV Towne infected in human HFF cells assessed as reduction in plaque formation treated with compound following viral infection and incubated for 8 to 10 days by crystal violet staining based assay; type: functional, organism-based; conditions: Human betaherpesvirus 5, strain Towne
[6] = system: Human betaherpesvirus 5; assay: Antiviral activity against HCMV Towne infected in human HFF cells assessed as reduction in plaque formation treated with compound following viral infection and incubated for 8 to 10 days by crystal violet staining based assay; type: functional, organism-based; conditions: Human betaherpesvirus 5, strain Towne
[7] = system: Human betaherpesvirus 5; assay: Antiviral activity against HCMV Towne infected in human HFF cells assessed as reduction in plaque formation treated with compound following viral infection at MOI of 1 PFU/cell and measured at 10 days post-infection in presence of letermovir by crystal violet staining based assay; type: functional, organism-based; conditions: Human betaherpesvirus 5, strain Towne, 240 h
[8] = Antiviral activity against Mouse Cytomegalovirus Smith (ATCC VR-1399) infected in mouse MEF cells assessed as reduction in plaque formation measured after 3 days by crystal violet staining based assay; type: functional, cell-based, Murine cytomegalovirus (strain Smith); conditions: Murid betaherpesvirus 1, ATCC VR-1399, MEF, 72 h; read-out: EC50
In short: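 Plaque reduction with MCMV Smith in mouse embryonic fibroblasts, with compound in a carboxymethylcellulose overlay. Assay ended at 3 days and plaques counted after crystal violet staining.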

[9] = system: Human betaherpesvirus 5; assay: Inhibition of viral protein expression in HCMV Towne infected in human HFF cells assessed as reduction in IE1 expression at 1 to 10 uM treated with compound following viral infection at MOI of 1 PFU/cell measured at 72 hrs post infection by Western blot analysis; type: functional, organism-based; conditions: strain Towne
In short: (§3)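 HFFs infected with HCMV Towne (MOI 1), then treated with compound. Lysates taken at 72 hpi, equal protein loaded on 8–10% Tris-glycine SDS-PAGE and transferred to PVDF. Primary antibodies overnight at 4 °C, HRP secondary, chemiluminescent detection; β-actin as loading control.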

[10] = system: Human betaherpesvirus 5; assay: Antiviral activity against pp28-luciferase harboring UL97 C607Y mutant expressing GCV-resistant HCMV Towne infected in human HFF cells assessed as reduction in viral replication at 0.5 to 3 uM treated with compound following viral infection at MOI of 0.1 PFU/cell and measured at 72 hrs post infection by luciferase reporter gene assay; type: functional, organism-based; conditions: strain Towne
In short: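 HFFs infected with GCV-resistant pp28-luciferase Towne (MOI 0.1), then treated with a compound dilution series. Luciferase, driven by the UL99 late promoter, read in cell lysates at 72 hpi. Data are mean ± SD of triplicates from a single experiment.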

[11] = system: Human betaherpesvirus 5; assay: Antiviral activity against pp28-luciferase expressing HCMV Towne infected in human HFF cells assessed as reduction in viral replication treated with compound immediately after viral infection at MOI of 1 PFU/cell followed by compound washout after 6 hrs and measured after 3 days by luciferase reporter gene assay; type: functional; conditions: strain Towne
In short: (§4)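 Time-of-addition in HFFs infected with HCMV Towne (MOI 1). Add-on: compound added at 0, 6, 24 or 48 hpi. Removal: compound added right after infection and washed out after 0, 6, 24 or 48 h. Luciferase read at 72 hpi.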

[12] = system: Human betaherpesvirus 5; assay: Antiviral activity against HCMV TB40 infected in human HFF cells assessed as reduction in plaque formation at 0.5 to 3 uM treated with compound following viral infection at […] measured after 8 days by crystal violet staining analysis; type: functional, organism-based
In short: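 HFFs (2 × 10⁵/well) infected with HCMV TB40 at about 100 plaques/well for 90 min. Inoculum removed, then DMEM with 0.5% CMC, 4% FBS and compound added. Incubated at 37 °C; plaques stained with crystal violet and counted at 8 dpi. Experiment repeated three times; one representative shown.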

[13] = system: Human alphaherpesvirus 1; assay: Antiviral activity against HSV 1 infected in African green monkey Vero cells assessed as reduction in plaque formation incubated for 36 hrs by crystal violet staining based assay; type: functional, organism-based; conditions: vero
In short: (§5)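 Plaque reduction in Vero cells: virus adsorbed 60 min, then compound added in a carboxymethylcellulose overlay. Plaques counted after 36 h by crystal violet staining.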

[14] = system: Human betaherpesvirus 5; assay: Antiviral activity against pp28-luciferase expressing HCMV Towne infected in human HFF cells assessed as reduction in viral replication treated with compound at 24 hrs post viral infection at MOI of 1 PFU/cell and measured after 3 days by luciferase reporter gene assay; type: functional, organism-based; conditions: strain Towne; in short: as §4
[15] = system: HFF; assay: Cytotoxicity against human HFF cells assessed as reduction in cell viability incubated for 72 hrs or 10 days by MTT assay; type: cell-based; in short: as §1
[16] = system: Human betaherpesvirus 5; assay: Inhibition of viral protein expression in HCMV Towne infected in human HFF cells assessed as reduction in IE2 expression at 1 to 10 uM treated with compound following viral infection at MOI of 1 PFU/cell measured at 72 hrs post infection by Western blot analysis; type: functional, organism-based; conditions: strain Towne; in short: as §3
[17] = system: Human gammaherpesvirus 4; assay: Antiviral activity against EBV infected in human AKATA cells assessed as reduction in IgG-induced lytic virus replication measured at 48 hrs post-lytic induction by qRT-PCR analysis; type: functional, organism-based
[18] = system: Human betaherpesvirus 5; assay: Antiviral activity against HCMV TB40 infected in human HFF cells assessed as reduction in plaque formation treated with compound following viral infection and incubated for 8 to 10 days by crystal violet staining based assay; type: functional, organism-based; conditions: Human betaherpesvirus 5, TB40, HFF
[19] = system: Human alphaherpesvirus 2; assay: Antiviral activity against HSV 2 infected in African green monkey Vero cells assessed as reduction in plaque formation incubated for 36 hrs by crystal violet staining based assay; type: functional, organism-based; conditions: vero; in short: as §5

CC(C)NC(=O)C1CCN(C(=O)c2cc3sccc3n2Cc2ccc(Cl)cc2)CC1
EC50 [1]: 1510 nM
Activity [2]: Toxic
Activity [3]: Active
Activity [4]: Active
EC50 [5]: 1400 nM
EC50 [6]: 4610 nM
EC50 [7]: 3190 nM
EC50 [8]: 1000 nM
inhibition [9]: Active
Activity [10]: Active
Activity [11]: Active
Activity [12]: Active
EC50 [13]: Not Active
Activity [14]: inactive
CC50 [15]: > 200000 nM
inhibition [16]: Active
EC50 [17]: Not Active
EC50 [18]: 1180 nM
EC50 [19]: Not Active
